Measured values published in article PMC4104500 (Biochemistry, 2013).

T1: CIB1 (Homo sapiens, UniProt Q99828)
T1 sequence (Q99828 1-191): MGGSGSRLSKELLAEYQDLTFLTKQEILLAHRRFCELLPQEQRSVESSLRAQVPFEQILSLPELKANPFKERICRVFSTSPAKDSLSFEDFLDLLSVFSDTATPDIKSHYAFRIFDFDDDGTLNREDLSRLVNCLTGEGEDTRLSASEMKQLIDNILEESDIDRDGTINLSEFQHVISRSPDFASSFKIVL

T2: Human wild type CIB1 (calcium and integrin binding protein 1) (human, UniProt Q99828 1-191)
T2 sequence (looked up): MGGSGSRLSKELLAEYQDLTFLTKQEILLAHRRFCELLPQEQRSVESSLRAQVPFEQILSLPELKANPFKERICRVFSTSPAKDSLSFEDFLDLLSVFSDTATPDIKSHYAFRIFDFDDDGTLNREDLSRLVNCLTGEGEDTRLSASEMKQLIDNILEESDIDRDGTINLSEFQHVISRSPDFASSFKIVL


Tests used:
[1] = target: Human wild type CIB1 (calcium and integrin binding protein 1) (human) (UniProt Q99828); experiment: ITC
CIB1 = target: T1, CIB1; experiment: Isothermal titration calorimetry; format: binding
Outline: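 Recombinant CIB1 from E. coli BL21(DE3), His tag removed by TEV, dialyzed into 50 mM HEPES pH 7.4, 150 mM NaCl, 0.1 mM CaCl₂ unless otherwise noted, at 100 µM in cell. Peptides (0.8–1 mM, same buffer) injected as 10 µL every 300 s at 15 °C or 26 °C. Dilution heats taken from post-saturation injections; one-site fit; TΔS and ΔG calculated.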

[2] = target: T2, Human wild type CIB1 (calcium and …); experiment: ITC
[3] = target: T2, Human wild type CIB1 (calcium and …); experiment: pull-down
[4] = ITC buffer without any NaCl, calculated value

| Molecule | Kd [2] [µM] | dH [2] [kcal/mol] | stoichiometry N [2] | further results |
| --- | --- | --- | --- | --- |
| integrin α4 cytoplasmic tail (CT) peptide |  |  |  | dH [1]: 7.82 kcal/mol |
| αIIb: synthetic cytoplasmic tail (CT) peptide of integrin αIIb; sequence in Table S1 |  |  |  | TΔS (CIB1; ITC buffer with 150 mM NaCl, calculated from ΔG = ΔH − TΔS): 4.09 kcal/mol; ΔG (CIB1; ITC buffer with 150 mM NaCl, calculated from ΔG = −RT ln Ka): -7.98 kcal/mol; TΔS (CIB1; [4]): -0.574 kcal/mol; ΔG (CIB1; [4]): -7.58 kcal/mol |
| IILLLWKCGFFKRARTRALYEAKRQKAEMKSQPSETERLTDDY [integrin α3 cytoplasmic tail (CT) peptide] | 5.1 | 1 | 1 |  |
| LIYILYKLGFFKRSLPYGTAMEKAQLKPPATSDA [integrin α5 cytoplasmic tail (CT) peptide] | 6.9 | 5.11 | 0.9 |  |
| LVLAMWKVGFFKRNRPPLEEDDEEGE (domain or fragment, human, UniProt P08514 1014-1039, looked up) [MBP-αIIb cytoplasmic tail fusion protein] |  |  |  | binding result [3]: binds |
| LVFVMYRMGFFKRVRPPQEEQEREQLQPHENGEGNSET (domain or fragment, human, UniProt P06756 1011-1048, looked up) [MBP-αV cytoplasmic tail fusion protein] |  |  |  | binding result [3]: binds |

Now from value to molecule, other results behind:

| Kd [2] [µM] | dH [2] [kcal/mol] | stoichiometry N [2] | Molecule | further results |
| --- | --- | --- | --- | --- |
| 3.2 | 1.96 | 1.1 | integrin αL cytoplasmic tail (CT) peptide (peptide) IFIVLYKVGFFKRNLKEKMEAGRGVPNGIPAEDSEQLASGQEAGDPGCLKPLHEKDSESGGGKD |  |
| 4.3 | 1.74 | 0.9 | LVFVMYRMGFFKRVRPPQEEQEREQLQPHENGEGNSET [integrin αV cytoplasmic tail (CT) peptide, wild type] |  |
